Laboratory results from ChEMBL document CHEMBL3085674, “Synthesis of some dihydropyrimidine-based compounds bearing pyrazoline moiety and evaluation of their antiproliferative activity” (Eur J Med Chem, 2013).

Legend:
Type in all cases: functional, cell-based
HT-29 = experiment: Antiproliferative activity against human HT-29 cells after 72 hrs by cell titer glo assay; details: HT-29, 72 h
How it was run: (§1)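 ATCC tumour cells kept in RPMI 1640 with 5% FBS, 2 mM glutamine, streptomycin and amphotericin at 37 °C, 5% CO2. Cells were trypsinised at 70–90% confluence and used only at >95% Trypan blue viability. Seeded at 5000 cells/well, rested 18–24 h, then dosed from DMSO stocks (0.1% DMSO final). ATP luminescence was read after 72 h. IC50 came from dose–response curves of 8 concentrations, four replicates each.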

A549 = experiment: Antiproliferative activity against human A549 cells after 72 hrs by cell titer glo assay; details: A549, 72 h; how it was run: as §1
MCF7 = experiment: Antiproliferative activity against human MCF7 cells after 72 hrs by cell titer glo assay; details: MCF7, 72 h; how it was run: as §1
MDA-MB-231 = experiment: Antiproliferative activity against human MDA-MB-231 cells after 72 hrs by cell titer glo assay; details: MDA-MB-231, 72 h; how it was run: as §1

Cn1c(N2N=C(c3ccccc3)CC2c2ccc(F)cc2)nc(-c2ccc(Cl)cc2)c(C#N)c1=O (stereo unspecified) was tested, and the IC50 (HT-29) was 13.7 µM, the IC50 (A549) was 27.8 µM and the IC50 (MCF7) was 36.8 µM. For the same compound, the IC50 (MDA-MB-231) was 20.9 µM.

Cn1c(N2N=C(c3ccccc3)CC2c2ccc(Cl)cc2)nc(-c2ccccc2)c(C#N)c1=O (stereo unspecified) was tested, and the IC50 (HT-29) was 19.2 µM, the IC50 (A549) was 3.25 µM and the IC50 (MCF7) was 3.28 µM. It also gave an IC50 (MDA-MB-231) of 28 µM.

COc1ccc(C2CC(c3ccccc3)=NN2c2nc(-c3ccccc3)c(C#N)c(=O)n2C)cc1 (stereo unspecified) was tested, and the IC50 (HT-29) was 14.7 µM, the IC50 (A549) was 1.76 µM and the IC50 (MCF7) was 18 µM. The IC50 (MDA-MB-231) was 12.8 µM.

With COc1cccc2c1C(=O)c1c(O)c3c(c(O)c1C2=O)C[C@@](O)(C(=O)CO)C[C@@H]3O[C@H]1C[C@H](N)[C@H](O)[C@H](C)O1 [DOXORUBICIN] the IC50 (HT-29) was 2.75 µM and the IC50 (A549) was 3.13 µM.

Cn1c(N2N=C(c3ccccc3)CC2c2ccccc2)nc(-c2ccccc2)c(C#N)c1=O (stereo unspecified) was tested, and the IC50 (HT-29) was 2.49 µM, the IC50 (A549) was 52.9 µM and the IC50 (MCF7) was 35.4 µM. For the same compound, the IC50 (MDA-MB-231) was 3.99 µM.

In the case of Cn1c(N2N=C(c3ccccc3)CC2c2ccc(Cl)cc2)nc(-c2ccc(Cl)cc2)c(C#N)c1=O (stereo unspecified), the IC50 (HT-29) is reported as 15 µM, the IC50 (A549) is reported as 24.7 µM and the IC50 (MCF7) is reported as 46.3 µM. It also gave an IC50 (MDA-MB-231) of 25.1 µM.

COc1ccc(C2=NN(c3nc(-c4ccc(Cl)cc4)c(C#N)c(=O)n3C)C(c3ccc(OC)cc3)C2)cc1 (stereo unspecified) showed an IC50 (HT-29) of 18.2 µM, an IC50 (A549) of 39.7 µM and an IC50 (MCF7) of 99.8 µM. The IC50 (MDA-MB-231) was 28.3 µM.

Compound Cc1ccc(C2=NN(c3nc(-c4ccc(Cl)cc4)c(C#N)c(=O)n3C)C(c3ccc(F)cc3)C2)cc1 (stereo unspecified) has an IC50 (HT-29) of 10.5 µM, an IC50 (A549) of 35.6 µM and an IC50 (MCF7) of 116 µM. For the same compound, the IC50 (MDA-MB-231) was 19.3 µM.

Cn1c(N2N=C(c3ccc(Cl)cc3)CC2c2ccccc2)nc(-c2ccccc2)c(C#N)c1=O (stereo unspecified) showed an IC50 (HT-29) of 6.6 µM, an IC50 (A549) of 26.9 µM and an IC50 (MCF7) of 12.2 µM. For the same compound, the IC50 (MDA-MB-231) was 10.6 µM.

In the case of COc1ccc(C2CC(c3ccccc3)=NN2c2nc(-c3ccc(Cl)cc3)c(C#N)c(=O)n2C)cc1 (stereo unspecified), the IC50 (HT-29) is reported as 11 µM, the IC50 (A549) is reported as 23.8 µM and the IC50 (MCF7) is reported as 52.4 µM. It also gave an IC50 (MDA-MB-231) of 19.5 µM.

For Cn1c(N2N=C(c3ccccc3)CC2c2ccccc2)nc(-c2ccc(Cl)cc2)c(C#N)c1=O (stereo unspecified), the IC50 (HT-29) was 19.5 µM, the IC50 (A549) was 28.1 µM and the IC50 (MCF7) was 34.4 µM. The IC50 (MDA-MB-231) was 29.1 µM.

In the case of COc1ccc(C2CC(c3ccc(Cl)cc3)=NN2c2nc(-c3ccc(Cl)cc3)c(C#N)c(=O)n2C)cc1 (stereo unspecified), the IC50 (HT-29) is reported as 15.1 µM, the IC50 (A549) is reported as 35.6 µM and the IC50 (MCF7) is reported as 27.3 µM. For the same compound, the IC50 (MDA-MB-231) was 24.8 µM.

With Cn1c(N2N=C(c3ccc(Cl)cc3)CC2c2ccccc2)nc(-c2ccc(Cl)cc2)c(C#N)c1=O (stereo unspecified) the IC50 (HT-29) was 8.72 µM, the IC50 (A549) was 43.9 µM and the IC50 (MCF7) was 25.3 µM. For the same compound, the IC50 (MDA-MB-231) was 12.4 µM.

With Cn1c(N2N=C(c3ccccc3)CC2c2ccc(F)cc2)nc(-c2ccccc2)c(C#N)c1=O (stereo unspecified) the IC50 (HT-29) was 8.15 µM, the IC50 (A549) was 39.2 µM and the IC50 (MCF7) was 38.1 µM. It also gave an IC50 (MDA-MB-231) of 11.8 µM.

For COc1ccc(C2=NN(c3nc(-c4ccccc4)c(C#N)c(=O)n3C)C(c3ccc(OC)cc3)C2)cc1 (stereo unspecified), the IC50 (HT-29) was 9.42 µM, the IC50 (A549) was 26.5 µM and the IC50 (MCF7) was 127 µM. The IC50 (MDA-MB-231) was 16.2 µM.

COc1ccc(C2CC(c3ccc(Cl)cc3)=NN2c2nc(-c3ccccc3)c(C#N)c(=O)n2C)cc1 (stereo unspecified) gave an IC50 (HT-29) of 9.12 µM, an IC50 (A549) of 6.07 µM and an IC50 (MCF7) of 4.8 µM. The IC50 (MDA-MB-231) was 11.1 µM.

In the case of Cc1ccc(C2=NN(c3nc(-c4ccccc4)c(C#N)c(=O)n3C)C(c3ccc(F)cc3)C2)cc1 (stereo unspecified), the IC50 (HT-29) is reported as 4.62 µM, the IC50 (A549) is reported as 2 µM and the IC50 (MCF7) is reported as 23.1 µM. For the same compound, the IC50 (MDA-MB-231) was 5.1 µM.
